Source: PubChem BioAssay (several laboratories)
697 NFkB inh – lowers PMA/ionomycin-induced NF-kB signal in 697 B cells; 0.33% of 330,000 active; 697 B-cell NF-kB luciferase reporter, 16 h; inhibition, % at 4 µM; AID 435022; in the data active = inhibition above about 35%
XBP1 UPR activ – activators of adaptive arm of unfolded protein response (XBP1); activation, % at 20 µM; 0.33% of 330,000 active; CHO-XBP1 luciferase reporter, IRE1-XBP1 UPR activation, luminescence; percent of tunicamycin response, DMSO as zero;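 active = versus positive control, 20 µM dose yields 30% or more activation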
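Signal: luciferase luminescence; Assay system: CHO-XBP1 luciferase reporter cells; Amount: one thousand reporter cells per well; Dosing: 20 µM single concentration, DMSO 1%; Benchmarks: high control tunicamycin 10 µg/mL final, low control DMSO vehicle only; Schedule: 6 h compound exposure at 37 °C, 5% CO2; Evaluation: percent activation relative to tunicamycin reference.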
Gli-Sufu block – antagonists of Gli-Sufu signaling | 0.74% of 340,000 active | inhibition, % at 5 µM | AID 588413 | Sufu-KO-LIGHT fibroblasts, Gli luciferase reporter luminescence;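 active = inhibition above about 55%, limit read from the data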
UPR CHOP act – activators of apoptotic arm of unfolded protein response (CHOP). activation, % at 10 µM. 0.34% of 330,000 active. CHO-CHOP luciferase reporter, UPR activation, luminescence; percent of tunicamycin response over DMSO baseline;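 active = at 10 µM dose, activation of 40% or more, normalized to positive control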
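Test system: CHO-CHOP cells, stable luciferase reporter of PERK-eIF2a-CHOP signalling | Quantity: 500 CHO-CHOP cells per well | Buffer or medium: F12 plus 10% serum | Compound dosing: 10 µM single point, 0.5% DMSO | Schedule: 6 h compound treatment, 37 °C | Signal: Luciferase luminescence | Control set: Tunicamycin high control, DMSO low control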
Jurkat NFkB inh – lowers PMA/ionomycin-induced NF-kB signal in Jurkat cells | PMA/ionomycin-induced NF-kB luciferase reporter, luminescence | 0.53% of 330,000 active | AID 435003 | inhibition, % at 4 µM; in the data active = inhibition above about 50%
CHOP inhibitor – CHOP inhibition in unfolded protein response | CHO-K1 CHOP-promoter luciferase, tunicamycin-induced, 15-18 h | inhibition, % at 10 µM | 3.8% of 220,000 active | AID 2732;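 active = compounds that reduced the stress-induced luciferase reporter signal by more than about 70% of percent inhibition, limit read from the data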
Each line names hits and unclear results; the compound was inactive in the other large screens. Compounds with a hit are over-represented: about 3.9% of the library has one in this group of screens.

Nc1nonc1C(=O)NCCNC(=O)c1ccc(Cl)cc1	none (no result: CHOP inhibitor)
O=C(N/N=C/C(Br)=C/c1ccccc1)c1ccncc1	none
CCN1/C(=C/c2ccc3cc(C)ccc3[n+]2CC)Sc2cc(C)ccc21	Gli-Sufu block 90.2, CHOP inhibitor 81.7 (no result: 697 NFkB inh, XBP1 UPR activ, UPR CHOP act, Jurkat NFkB inh)
CC1CCC2(CC1)NC(=O)N(CC(=O)N1c3ccccc3CC1C)C2=O (centres undefined)	none (no result: CHOP inhibitor)
Oc1ccc(/C=N/Nc2ccc(Cl)nn2)cc1O	none (no result: CHOP inhibitor)
C/C(=N\OC(=O)NC(C)C)c1sc(-c2ccc(Cl)cc2)nc1C	none
O=C(c1cc2c(s1)-c1ccccc1OC2)N1CCN(c2ccccc2)CC1	CHOP inhibitor 83
O=C(N/N=C/c1ccc([N+](=O)[O-])o1)C1CCCC1	none (no result: CHOP inhibitor)
COc1ccc(CCN2CC(C(=O)NCCc3ccccc3C(F)(F)F)CCC2=O)cc1 (centres undefined)	none (no result: CHOP inhibitor)
O=C(CN1C(=O)CS/C1=C\c1nc(-c2ccc(Cl)cc2)cs1)Nc1cccnc1Cl	none
Cc1cccc(Nc2nc(-c3c(C)nc4ccccn34)cs2)c1	CHOP inhibitor 77
CCSc1nnc(-c2cnn(-c3ccccc3)c2-n2cccc2)n1C	none
COc1ccc(C#Cc2c(-c3ccsc3)oc3ccc(N4CCOCC4)cc23)cc1	none (no result: CHOP inhibitor)
Oc1ccc(-c2n[nH]c(C(F)(F)F)c2-c2ccccc2)c(O)c1	Gli-Sufu block 70
CCCCCCSc1nnc(-c2cnn(-c3ccccc3)c2-n2cccc2)n1C	CHOP inhibitor 84
C=CCOc1ccc(/C=C/C(=O)OCC(=O)NCc2cccs2)cc1	none (no result: CHOP inhibitor)
NS(=O)(=O)c1ccc(CCNC(=O)c2cc([N+](=O)[O-])ccc2N2CCOCC2)cc1	none (no result: CHOP inhibitor)
COc1ccc(-c2ccc3ccccc3n2)cc1OC	none
Oc1ccc(-c2csc(Nc3ccccn3)n2)cc1	none (no result: CHOP inhibitor)
O=C(CCCC(=O)N(CC(=O)NC1CCCCC1)c1ccccc1F)Nc1ccccn1	none (no result: CHOP inhibitor)
CCOC(=O)c1nn(-c2ccc(F)cc2)c(=O)cc1OCC(=O)Nc1ccc(F)c(F)c1	none (no result: CHOP inhibitor)
CCc1ccc(NC(=O)CCc2nc3cccnc3n2Cc2ccc(OC)cc2)cc1	CHOP inhibitor 92
Cc1ccccc1/C=C/c1nc2ccccc2c(=O)[nH]1	none
Cc1nnc(SCC(=O)Nc2ccccc2NC(=O)CSc2nnc(C)s2)s1	none
O=C(Nc1ccc(F)cc1F)N1CCCN(c2ccc([N+](=O)[O-])cn2)CC1	none
CC(C)CN(C(=O)Cn1nnc(-c2ccc(F)cc2)n1)C1CCS(=O)(=O)C1 (centres undefined)	none (no result: CHOP inhibitor)
Cc1nn(CCO)c2nc(-c3cccs3)cc(C(F)(F)F)c12	CHOP inhibitor 85
Cc1cccc(CCNC(=O)c2cc(=O)[nH]c3ccc(Br)cc23)c1	CHOP inhibitor 73 (no result: Gli-Sufu block)
N=C1/C(=C/c2cccn2Cc2ccc(F)cc2)C(=O)N=C2SC=CN12	none
Cn1c(-c2c(N)n(-c3ccccc3)c3nc4ccccc4nc23)nc2ccccc21	CHOP inhibitor 74 (no result: 697 NFkB inh, XBP1 UPR activ, UPR CHOP act, Jurkat NFkB inh)
CCc1ccc2[nH]c(=O)c(CN(CCCN3CCOCC3)C(=O)Nc3ccc(F)cc3)cc2c1	CHOP inhibitor 71
COc1ccc(C(=O)NCC(=O)N/N=C/c2ccc(C)o2)cc1OC	none (no result: CHOP inhibitor)
O=C1N/C(=C/c2ccc(Br)s2)C(=O)N1c1ccccc1	CHOP inhibitor 96
COc1ccc(C(C#N)N2CCC(c3ccccc3)=N2)cc1 (centres undefined)	none (no result: CHOP inhibitor)
CCCSc1nc2c(cnn2-c2ccccc2)c(=O)[nH]1	CHOP inhibitor 80
Cc1noc(C)c1S(=O)(=O)N(CC(=O)NC(C)c1ccccc1)c1ccc(C(C)C)cc1 (centres undefined)	none (no result: CHOP inhibitor)
CCOC(=O)c1c(C)nc2c(c1-c1cc(OC)ccc1OC)C(=O)c1ccccc1-2	none
O=C(Oc1ccc2ccccc2c1)c1cncc(Br)c1	CHOP inhibitor 94
CSC1=NCCN1C(=O)c1c(-c2ccccc2Cl)noc1C	CHOP inhibitor 89
COC(=O)c1ccc2c(c1)c(-c1ccccc1)c(-c1ccccc1)n2C	none (no result: Jurkat NFkB inh, CHOP inhibitor)
O=C1NN(c2ccccc2)C(=O)/C1=C/c1cccs1	XBP1 UPR activ 31 (no result: Gli-Sufu block)
CC(=O)N(C(C)=O)c1nc(-c2ccccc2)cn1/N=C/c1cccc([N+](=O)[O-])c1	CHOP inhibitor 92
Cc1ccc(S(=O)(=O)N(CC(=O)N/N=C/c2ccco2)c2cc(Cl)cc(Cl)c2)cc1	CHOP inhibitor 75
CCOC(=O)C1=C(O)c2ccccc2C(=O)/C1=C\c1ccc(CC)cc1	CHOP inhibitor 87 (no result: 697 NFkB inh, XBP1 UPR activ, UPR CHOP act, Jurkat NFkB inh)
O=[N+]([O-])c1ccccc1S(=O)(=O)N1CCCC(C(F)(F)F)C1 (centres undefined)	none (no result: CHOP inhibitor)
COc1ccccc1CNC(=O)C1CCN(S(=O)(=O)c2ccc(N3CCCC3=O)cc2)CC1	none (no result: CHOP inhibitor)
COc1ccc(-c2nc(C(N)=O)c3[nH]c(=O)n(-c4cccc(Cl)c4)c3n2)cc1OC	CHOP inhibitor 95 (no result: 697 NFkB inh, XBP1 UPR activ, UPR CHOP act, Jurkat NFkB inh)
Cc1cc2cc(C)c(NCCNC(=O)c3ccccc3)nc2cc1C	CHOP inhibitor 90
Cc1ccc(S(=O)(=O)n2nc(C)c(Br)c2C)c(C)c1C	CHOP inhibitor 89
CC(=O)OCCN(Cc1ccccc1)Cc1ccc2c(c1)OCO2	CHOP inhibitor 70
O=C1CCC(O)CCN1CCSc1ccccc1 (centres undefined)	none (no result: CHOP inhibitor)
CCOc1ccc(/C=C/C(=O)N(C)CC(=O)Nc2cccc(F)c2)cc1OCC	none (no result: CHOP inhibitor)
CCc1ccc2nc(N3C(=O)C(O)=C(C(=O)c4ccco4)C3c3cccs3)sc2c1 (centres undefined)	CHOP inhibitor 80
CCOc1ccc2nc(NCCNC(=O)C(C)C)c(C)cc2c1	CHOP inhibitor 71
Cc1ccc(C(=O)NCC(=O)Nc2ncccc2C)s1	none (no result: CHOP inhibitor)
CN1CCN(CCP(=O)(c2ccccc2)c2ccccc2)CC1	CHOP inhibitor 73
N#Cc1ccccc1OCC(=O)OCC(=O)Nc1ccc2c(c1)OCO2	none (no result: CHOP inhibitor)
O=C(Cn1nc(-c2ccccc2F)ccc1=O)Nc1ccc(S(=O)(=O)N2CCCCCC2)cc1	none
COc1nc(N/N=C/c2ccc(-c3cccc([N+](=O)[O-])c3)o2)nc(N2CCOCC2)n1	CHOP inhibitor 71 (no result: 697 NFkB inh, XBP1 UPR activ, Gli-Sufu block, UPR CHOP act, Jurkat NFkB inh)
COc1ccc(Cn2c(=O)[nH]c3cc(C(=O)N4CCN(Cc5ccccc5)CC4)ccc3c2=O)cc1	CHOP inhibitor 72
CC1CCC(NC(=O)CCS(=O)(=O)c2ccc3c(c2)oc(=O)n3C)CC1 (centres undefined)	none (no result: CHOP inhibitor)
Cc1cn(CC(=O)NCCc2c[nH]c3ccccc23)c(=O)[nH]c1=O	none (no result: 697 NFkB inh, XBP1 UPR activ, UPR CHOP act, Jurkat NFkB inh, CHOP inhibitor)
COc1ccc(/C=C/c2c(-c3ccc(OC)cc3)sc3cc(OC)c(OC)cc23)cc1	none (no result: CHOP inhibitor)
